Measured values gathered from unrelated publications.
Compare with care: the assays were run in different laboratories.

SMILES | tested on | observed | technique | tested at | setting | quantity | value
Cc1cccc(N(O)N=Nc2ccc(S(=O)(=O)Nc3cc(C)on3)cc2)c1 | – | DPPH scavenging | absorbance | 180 µg/mL | – | inhibition | 34.7%
O=C(Nc1ccc2c(c1)OC(F)(F)O2)Nc1ccc(Cl)c(C(F)(F)F)c1 | Salmonella | microbial growth | – | – | clinical isolate | MIC | > 100 µM
CCN(O)N=Nc1ccc(S(=O)(=O)Nc2nccs2)cc1 | – | DPPH scavenging | absorbance | 60 µg/mL | – | inhibition | 9.02%
O=C1O[C@H]([C@@H](O)CO)C(O)=C1O | – | DPPH scavenging | – | 100 µg/mL | – | inhibition | 81.3%
CCN(O)N=Nc1ccc(S(=O)(=O)Nc2onc(C)c2C)cc1 | – | DPPH scavenging | absorbance | 120 µg/mL | – | inhibition | 22.5%
COc1cc(C=Cc2cc(-c3ccccc3)nc(O)n2)ccc1O | – | DPPH scavenging | – | 12.5 µg/mL | – | inhibition | 38.3%
O=C1O[C@H]([C@@H](O)CO)C(O)=C1O | – | DPPH scavenging | absorbance | 80 µM | – | inhibition | 53.7%
C[C@@H](O)[C@H]1C(=O)N2C(C(=O)O)=C(S[C@@H]3CN[C@H](C(=O)N(C)C)C3)[C@H](C)[C@H]12 | Serratia fonticola | microbial growth | broth dilution | – | clinical isolate | MIC | 32 µg/mL
COc1cc(-c2ccc(-c3ccc(C(=N)N)nc3)s2)cc(OC)c1OC | NCI/ADR-RES | cell growth or viability | SRB | – | – | GI50 | 5.2 µM
Oc1ccc(Br)cc1C=NCCN1CCOCC1 | – | DPPH scavenging | absorbance | 120 µM | – | inhibition | 28.6%
COc1cc(C=CC(=O)CC(c2ccc([N+](=O)[O-])cc2)n2ccnc2)ccc1O (stereo not drawn) | – | DPPH scavenging | – | 50 µg/mL | – | inhibition | 61.4%
CCCN(O)N=Nc1ccc(S(=O)(=O)Nc2cc(C)on2)cc1 | – | DPPH scavenging | absorbance | 300 µg/mL | – | inhibition | 27.6%
